NPY2 pot ag: potentiators or agonists of human neuropeptide Y receptor Y2 | P49146 | cells expressing NPY-Y2, potentiator/agonist read-out | hit rate 0.45% among 220,000 | activation, % at 3.6 µM; in the data active = activation above about 27%;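 also: cells stimulated with NPY near EC25 plus isoproterenol at EC100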
NPY Y2 blocker: NPY-Y2 (human) receptor antagonism; hit rate 0.99% among 140,000; inhibition, % at 2.7 µM; NPY-Y2 expressing cells, antagonist mode
NPY Y1 blocker: NPY-Y1 (human) receptor antagonism; P25929; HEK293-CNG Y1 cells, membrane potential fluorescence; NPY at EC95, then isoproterenol; inhibition, % at 3.6 µM; hit rate 1% among 200,000;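 active = inhibition above the campaign mean inhibition of all tested compounds plus 3 SD, cut at about 20% in these data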
Target sequence (P25929 whole entry, looked up): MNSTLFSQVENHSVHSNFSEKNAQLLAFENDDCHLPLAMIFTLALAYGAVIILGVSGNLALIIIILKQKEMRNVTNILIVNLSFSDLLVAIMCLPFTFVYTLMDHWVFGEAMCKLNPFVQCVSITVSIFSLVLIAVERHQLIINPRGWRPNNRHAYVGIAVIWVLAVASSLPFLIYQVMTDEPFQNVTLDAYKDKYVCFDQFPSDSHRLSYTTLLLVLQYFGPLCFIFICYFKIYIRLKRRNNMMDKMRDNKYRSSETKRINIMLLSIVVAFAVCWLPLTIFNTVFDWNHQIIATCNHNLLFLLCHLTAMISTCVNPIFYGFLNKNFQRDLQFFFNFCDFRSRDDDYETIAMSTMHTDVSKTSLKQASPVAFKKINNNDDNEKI
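Material: HEK293 Y1/CNG channel cell line | Also added: NPY (25 nM), isoproterenol (1 µM), Ro 20-1724 (25 µM) | Compound: One concentration, 3.6 µM, in 0.4% DMSO | Schedule: 3 h dye uptake, 1 h room-temperature compound, 45 min post-isoproterenol | Signal: Membrane-potential fluorescent dye readout | Read-out: % inhibition of NPY effect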
S1P4 antagonist: blocks the human S1P4 receptor | S1P4-expressing cells, antagonist mode, reporter read-out | hit rate 0.26% among 220,000 | AID 1510 | inhibition, % at 4.98 µM | O95977; in the data active = inhibition above about 29%
Target sequence (O95977 whole entry, looked up): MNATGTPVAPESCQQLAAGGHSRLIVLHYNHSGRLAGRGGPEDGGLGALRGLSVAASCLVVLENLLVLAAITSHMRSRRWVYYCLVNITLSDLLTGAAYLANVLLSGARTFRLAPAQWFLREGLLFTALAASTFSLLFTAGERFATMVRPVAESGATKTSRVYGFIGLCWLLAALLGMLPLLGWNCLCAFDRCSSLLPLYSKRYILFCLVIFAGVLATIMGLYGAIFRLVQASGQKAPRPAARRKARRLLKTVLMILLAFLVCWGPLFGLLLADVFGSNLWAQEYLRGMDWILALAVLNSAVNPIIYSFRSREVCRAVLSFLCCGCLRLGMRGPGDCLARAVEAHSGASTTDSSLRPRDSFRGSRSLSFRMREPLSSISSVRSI
NPY1 pot ag: potentiators or agonists of human neuropeptide Y receptor Y1; NPY-Y1 expressing cells, potentiator/agonist activation; activation, % at 3.6 µM; hit rate 0.37% among 220,000; AID 1304; in the data active = activation above about 33%, passing the limit was not always enough;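 also: cells stimulated with NPY at EC10 then isoproterenol at EC100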
S1P4 agonist: activates the human S1P4 receptor; S1P4-expressing cell line, agonist reporter assay; O95977; activation, % at 4.98 µM; hit rate 0.35% among 220,000; in the data active = activation above about 11%
NPY-Y1 ant conf: human NPY-Y1 antagonism, confirmation | shares compounds with NPY Y1 blocker | HEK293-CNG NPY-Y1, membrane potential fluorescence, cAMP; NPY challenge against isoproterenol-raised cAMP | inhibition, % at 3.6 µM | hit rate 21% among 1,200 | AID 1254; in the data active = inhibition above about 20%
NPY-Y2 antag ct: counter-screen for NPY-Y1 antagonists: human NPY-Y2 antagonism | shares compounds with NPY Y1 blocker | hit rate 28% among 1,200 | inhibition, % at 3.6 µM | AID 1255 | HEK293 NPY-Y2 CNG membrane potential fluorescence; cells given NPY, then isoproterenol
Large screens that a line does not name were inactive (follow-up assays come after a bar, where shown). In the library only some 2.4% were active in any assay of this set; here they are far more common. Rule as the data show it, unless noted: active = inhibition above about 17%; inactive = the rest.

Cc1ccc(CNC(=O)c2cc(C)nn2-c2ccccc2)cc1	none (no result: NPY Y2 blocker, NPY Y1 blocker)
COc1ccc(NC(=O)N2CCN(C(=O)C(Cc3ccc(F)cc3)NC(C)=O)CC2)cc1 (configuration not stated)	none (no result: NPY Y2 blocker)
O=C1N(Cc2cccc(Cl)c2)C[C@@H]2C[C@@H](c3ccc4nonc4c3)N3CCC[C@@]123	NPY Y1 blocker 24.4 (no result: NPY Y2 blocker) | NPY-Y1 ant conf inactive | NPY-Y2 antag ct inactive
Cc1ccc(NC(=O)C23CCC(C)(C(=O)[C@H]2Br)C3(C)C)cc1 (some centres not stated)	none (no result: NPY Y2 blocker, NPY Y1 blocker)
c1ccc(C2=Nn3c(nnc3-c3n[nH]c4c3CCC4)SC2)cc1	none
NC(=S)Nc1ccc(C(F)(F)F)cc1Cl	none (no result: NPY Y2 blocker, NPY Y1 blocker)
CCC(Sc1ncnc2sc(C)c(C)c12)C(=O)OC (configuration not stated)	NPY Y1 blocker 26 | NPY-Y1 ant conf inactive | NPY-Y2 antag ct inactive
CSc1cccc(NC(=O)CN(c2ccccc2)S(=O)(=O)N(C)C)c1	NPY Y1 blocker 20.2 | NPY-Y1 ant conf inactive | NPY-Y2 antag ct inactive
Cc1c(NC(=O)/C(C#N)=C/c2ccc(-c3cccc(Cl)c3)o2)c(=O)n(-c2ccccc2)n1C	NPY Y1 blocker 25.6 | NPY-Y1 ant conf inactive | NPY-Y2 antag ct inactive
CCOC(=O)c1c(C)noc1CP(=O)(c1ccccc1)c1ccccc1	NPY Y1 blocker 31.4 | NPY-Y1 ant conf inactive | NPY-Y2 antag ct inactive
CC(C)CCNc1nc(-c2ccco2)c2c(c1C#N)CCCC2	NPY Y1 blocker 22 | NPY-Y1 ant conf inactive | NPY-Y2 antag ct inactive
C=CCn1c(C)cc(C(=O)CSc2nnc(Cc3ccccc3)o2)c1C	NPY Y1 blocker 21.1 | NPY-Y1 ant conf inactive | NPY-Y2 antag ct inactive
COc1ccc(CCNS(=O)(=O)c2ccc(N3CCCC3=O)cc2)cc1	none
Cc1ccc(C(=O)c2c(NC(=O)c3ccccc3C)sc(C)c2C)cc1	NPY Y1 blocker 22.9 | NPY-Y1 ant conf inactive | NPY-Y2 antag ct 35.6
COc1ccccc1N(CC(=O)NC1CCCC1)C(=O)c1oc(C(C)(C)C)cc1C	NPY Y1 blocker 28.4 (no result: NPY Y2 blocker) | NPY-Y1 ant conf 22.2 | NPY-Y2 antag ct inactive
O=C(NCCNS(=O)(=O)c1ccccc1)c1cc(OCC(F)(F)F)ccc1OCC(F)(F)F	none
CN(CC(=O)NCc1ccccn1)S(=O)(=O)c1ccc2ccccc2c1	none (no result: NPY Y2 blocker)
CCCCN(CCCC)CC(O)COc1ccccc1C(=O)Nc1ccccc1 (configuration not stated)	NPY Y1 blocker 46 (no result: NPY Y2 blocker) | NPY-Y1 ant conf inactive | NPY-Y2 antag ct 18
Cc1ccccc1Nc1nc(-c2cccnc2)nc2ccccc12	none (no result: NPY Y2 blocker)
CCCCCCOC(=O)C(C#N)c1nc2ccccc2nc1N1CCN(CC)CC1 (configuration not stated)	none
Cc1cc(-c2onc(C)c2C(=O)Nc2ccc(C(F)(F)F)cc2)no1	none (no result: NPY Y2 blocker, NPY Y1 blocker)
Cc1cc(C)c(C#N)c(SCc2[nH]nc3c2C(c2ccc(F)cc2)C(C#N)=C(N)O3)n1 (configuration not stated)	NPY Y1 blocker 41.9 | NPY-Y1 ant conf 56.8 | NPY-Y2 antag ct 40.8
CN(C(=O)c1ccc(OC2CCN(CCc3ccccc3)CC2)cc1)C1CCCCC1	none (no result: NPY Y2 blocker)
N#CC1=C(N)Oc2c(oc(CO)cc2=O)C1c1ccccc1[N+](=O)[O-] (configuration not stated)	none (no result: NPY Y2 blocker, NPY Y1 blocker)
O=C(O)/C=C\C(=O)Nc1ccc(F)c(F)c1F	none (no result: NPY Y2 blocker, NPY Y1 blocker)
O=C(NCc1ccccc1)c1ccc(Br)o1	none
CCOc1cc(/C=C2\CCC/C(=C\c3cc(Cl)c(O)c(OCC)c3)C2=O)cc(Cl)c1O	NPY Y1 blocker 44.0 | NPY-Y1 ant conf 45.2 | NPY-Y2 antag ct 44.0
COc1ccccc1CN1C[C@@H]2C[C@@H](C3=Cc4cc(Cl)ccc4OC3)N3CCC[C@@]23C1=O	NPY Y1 blocker 24.3 (no result: NPY Y2 blocker) | NPY-Y1 ant conf inactive | NPY-Y2 antag ct inactive
Clc1ccccc1CSc1cc2c(nn1)-c1ccccc1CC2	NPY Y1 blocker 23 | NPY-Y1 ant conf inactive | NPY-Y2 antag ct inactive
CC(OC(=O)c1oc2ccccc2c1COc1ccccc1)C(N)=O (configuration not stated)	none (no result: NPY Y2 blocker)
O=C(CC1Sc2ccccc2NC1=O)NCc1ccccc1 (configuration not stated)	none (no result: NPY Y2 blocker, NPY Y1 blocker)
CC(C)C(=O)N1CCN(c2ccccc2NC(=O)c2ccc(C#N)cc2F)CC1	NPY Y1 blocker 42 (no result: NPY Y2 blocker) | NPY-Y1 ant conf inactive | NPY-Y2 antag ct inactive
CCC(Oc1ccc2ccccc2c1)C(=O)O (configuration not stated)	NPY Y1 blocker 21.4 | NPY-Y1 ant conf inactive | NPY-Y2 antag ct inactive
CCOC(=O)C1(Cc2ccccc2)CCN(Cc2cccn2-c2nccs2)CC1	NPY Y1 blocker 29 (no result: NPY Y2 blocker) | NPY-Y1 ant conf inactive | NPY-Y2 antag ct 22
COc1ccc(OC)c(CN2CCC(CO)(CCOc3ccccc3)CC2)c1	none (no result: NPY Y2 blocker)
CCOC(=O)c1ccc(N2CCCCC2)c(NS(=O)(=O)c2ccc(C)cc2)c1	none (no result: NPY Y2 blocker, NPY Y1 blocker)
CN(C1CCCCC1)S(=O)(=O)Cc1ccccc1	NPY Y1 blocker 25 | NPY-Y1 ant conf inactive | NPY-Y2 antag ct inactive
CC(C)COc1ncnc2c1sc1nc3c(cc12)COC(C)(C)C3	none (no result: NPY Y2 blocker, NPY Y1 blocker)
CS(=O)(=O)N(CC(=O)NCCSCc1cccc(Cl)c1)c1ccc2c(c1)OCO2	none
COc1ccc(-c2nnc(SCc3ccccc3F)o2)cc1	NPY Y1 blocker 22.0 | NPY-Y1 ant conf inactive | NPY-Y2 antag ct inactive
Cc1ccc(C(=O)N2CCN(c3ccc(NC(=S)NC(=O)c4cccs4)cc3)CC2)cc1	none (no result: NPY Y2 blocker)
COc1ccc(OC)c(NS(=O)(=O)c2ccc(N3CCCC3=O)cc2)c1	NPY Y1 blocker 44 | NPY-Y1 ant conf inactive | NPY-Y2 antag ct inactive
Fc1ccccc1CSc1nnc(-c2ccccc2)o1	NPY Y1 blocker 29.1 | NPY-Y1 ant conf inactive | NPY-Y2 antag ct inactive
Cc1cc(C#N)c(C)c(SCc2[nH]nc3c2C(c2ccccc2)C(C#N)=C(N)O3)n1 (configuration not stated)	NPY Y1 blocker 21.3 | NPY-Y1 ant conf 58.7 | NPY-Y2 antag ct 39.0
Cc1ccc(S(=O)(=O)N(CC(=O)NCCC2=CCCCC2)Cc2ccccc2)cc1	NPY Y1 blocker 20.7 | NPY-Y1 ant conf inactive | NPY-Y2 antag ct inactive
CC(=O)c1sc(NC(=O)COc2ccc(Cl)cc2C)nc1C	none (no result: NPY Y2 blocker, NPY Y1 blocker)
CC1Cc2ccccc2N1C(=O)c1cc2sccc2n1Cc1ccc(F)cc1 (configuration not stated)	NPY Y1 blocker 20.4 | NPY-Y1 ant conf inactive | NPY-Y2 antag ct inactive

Assay outcomes: PubChem, The Scripps Research Institute Molecular Screening Center
